Reference: ChEMBL document CHEMBL4038305, “Benzoxaborole Antimalarial Agents. Part 5. Lead Optimization of Novel Amide Pyrazinyloxy Benzoxaboroles and Identification of a Preclinical Candidate” (J Med Chem, 2017)

Columns and labels:
[1] = test system: Plasmodium berghei; assay: Antimalarial activity against Plasmodium berghei infected in Swiss Webster mouse assessed as mouse survival rate at 3.7 mg/kg administered once daily via oral gavage for 4 consecutive days beginning 1 hr after infection measured on day 4 post infection relative to control; type: functional
Method in brief: (§1)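 P. berghei-infected erythrocytes taken from a previously infected mouse were injected intraperitoneally. Oral dosing, once daily for 4 consecutive days, began 1 h after infection, in polyethylene glycol 300/propylene glycol/water (55/25/20 by weight). Chloroquine at 30 mg/kg was the positive control, with a vehicle-only group. Percent survival was recorded daily from day 4 to day 20.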

[2] = test system: Plasmodium berghei; assay: Antimalarial activity against Plasmodium berghei infected in Swiss Webster mouse assessed as mouse survival rate at 3.7 mg/kg administered once daily via oral gavage for 4 consecutive days beginning 1 hr after infection measured on day 6 post infection relative to control; type: functional; method in brief: as §1
[3] = Metabolic stability in rat hepatocytes at 22 uM after 44 hrs; type: ADME, cell-based, Hepatocyte
[4] = test system: Plasmodium berghei; assay: Antimalarial activity against Plasmodium berghei infected in Swiss Webster mouse assessed as mouse survival rate at 11 mg/kg administered once daily via oral gavage for 4 consecutive days beginning 1 hr after infection measured on day 5 post infection relative to control; type: functional; method in brief: as §1
[5] = test system: Plasmodium berghei; assay: Antimalarial activity against Plasmodium berghei infected in Swiss Webster mouse assessed as mouse survival rate at 0.4 mg/kg administered once daily via oral gavage for 4 consecutive days beginning 1 hr after infection measured on day 6 post infection relative to control; type: functional
Method in brief: (§2)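 Mice given an intraperitoneal injection of P. berghei-infected erythrocytes taken from a previously infected animal. Oral dosing once daily for 4 consecutive days, starting 1 h after infection. Vehicle: polyethylene glycol 300/propylene glycol/water (weight ratio 55/25/20). Percent survival recorded daily from day 4 to day 20. Chloroquine 30 mg/kg and vehicle-only groups served as controls.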

[6] = test system: Plasmodium berghei; assay: Antimalarial activity against Plasmodium berghei infected in Swiss Webster mouse assessed as mouse survival rate at 100 mg/kg administered once daily via oral gavage for 4 consecutive days beginning 1 hr after infection measured on day 10 post infection relative to control; type: functional; method in brief: as §2
[7] = test system: Plasmodium berghei; assay: Antimalarial activity against Plasmodium berghei infected in Swiss Webster mouse assessed as mouse survival rate at 33 mg/kg administered once daily via oral gavage for 4 consecutive days beginning 1 hr after infection measured on day 9 post infection relative to control; type: functional; method in brief: as §1
[8] = test system: Plasmodium berghei; assay: Antimalarial activity against Plasmodium berghei infected in Swiss Webster mouse assessed as mouse survival rate at 33 mg/kg administered once daily via oral gavage for 4 consecutive days beginning 1 hr after infection measured on day 10 post infection relative to control; type: functional; method in brief: as §1
[9] = test system: Plasmodium berghei; assay: Antimalarial activity against Plasmodium berghei infected in Swiss Webster mouse assessed as mouse survival rate at 0.1 mg/kg administered once daily via oral gavage for 4 consecutive days beginning 1 hr after infection measured on day 7 post infection relative to control; type: functional; method in brief: as §2
[10] = test system: Plasmodium berghei; assay: Antimalarial activity against Plasmodium berghei infected in Swiss Webster mouse assessed as mouse survival rate at 33 mg/kg administered once daily via oral gavage for 4 consecutive days beginning 1 hr after infection measured on day 5 post infection relative to control; type: functional; method in brief: as §1
[11] = test system: Plasmodium berghei; assay: Antimalarial activity against Plasmodium berghei infected in Swiss Webster mouse assessed as mouse survival rate at 0.1 mg/kg administered once daily via oral gavage for 4 consecutive days beginning 1 hr after infection measured on day 5 post infection relative to control; type: functional; method in brief: as §2
[12] = test system: Plasmodium berghei; assay: Antimalarial activity against Plasmodium berghei infected in Swiss Webster mouse assessed as mouse survival rate at 33 mg/kg administered once daily via oral gavage for 4 consecutive days beginning 1 hr after infection measured on day 7 post infection relative to control; type: functional; method in brief: as §1
[13] = test system: Plasmodium berghei; assay: Antimalarial activity against Plasmodium berghei infected in Swiss Webster mouse assessed as mouse survival rate at 33 mg/kg administered once daily via oral gavage for 4 consecutive days beginning 1 hr after infection measured on day 13 post infection relative to control; type: functional; method in brief: as §1
[14] = test system: Plasmodium berghei; assay: Antimalarial activity against Plasmodium berghei infected in Swiss Webster mouse assessed as mouse survival rate at 100 mg/kg administered once daily via oral gavage for 4 consecutive days beginning 1 hr after infection measured on day 12 post infection relative to control; type: functional; method in brief: as §2
[15] = test system: Plasmodium berghei; assay: Antimalarial activity against Plasmodium berghei infected in Swiss Webster mouse assessed as mouse survival rate at 11 mg/kg administered once daily via oral gavage for 4 consecutive days beginning 1 hr after infection measured on day 4 post infection relative to control; type: functional; method in brief: as §1
[16] = test system: Plasmodium berghei; assay: Antimalarial activity against Plasmodium berghei infected in Swiss Webster mouse assessed as mouse survival rate at 33 mg/kg administered once daily via oral gavage for 4 consecutive days beginning 1 hr after infection measured on day 14 post infection relative to control; type: functional; method in brief: as §1
[17] = test system: Plasmodium berghei; assay: Antimalarial activity against Plasmodium berghei infected in Swiss Webster mouse assessed as mouse survival rate at 100 mg/kg administered once daily via oral gavage for 4 consecutive days beginning 1 hr after infection measured on day 14 post infection relative to control; type: functional; method in brief: as §2
[18] = test system: Plasmodium berghei; assay: Antimalarial activity against Plasmodium berghei infected in Swiss Webster mouse assessed as mouse survival rate at 100 mg/kg administered once daily via oral gavage for 4 consecutive days beginning 1 hr after infection measured on day 5 post infection relative to control; type: functional; method in brief: as §2
[19] = test system: Plasmodium berghei; assay: Antimalarial activity against Plasmodium berghei infected in Swiss Webster mouse assessed as mouse survival rate at 100 mg/kg administered once daily via oral gavage for 4 consecutive days beginning 1 hr after infection measured on day 7 post infection relative to control; type: functional; method in brief: as §2
[20] = test system: Plasmodium berghei; assay: Antimalarial activity against Plasmodium berghei infected in Swiss Webster mouse assessed as mouse survival rate at 1.2 mg/kg administered once daily via oral gavage for 4 consecutive days beginning 1 hr after infection measured on day 7 post infection relative to control; type: functional; method in brief: as §2
[21] = test system: Plasmodium berghei; assay: Antimalarial activity against Plasmodium berghei infected in Swiss Webster mouse assessed as mouse survival rate at 200 mg/kg administered once daily via oral gavage for 4 consecutive days beginning 1 hr after infection measured on day 8 post infection relative to control; type: functional; method in brief: as §1
[22] = test system: Plasmodium berghei; assay: Antimalarial activity against Plasmodium berghei infected in Swiss Webster mouse assessed as mouse survival rate at 1.2 mg/kg administered once daily via oral gavage for 4 consecutive days beginning 1 hr after infection measured on day 4 post infection relative to control; type: functional; method in brief: as §2
[23] = test system: Plasmodium berghei; assay: Antimalarial activity against Plasmodium berghei infected in Swiss Webster mouse assessed as mouse survival rate at 1.2 mg/kg administered once daily via oral gavage for 4 consecutive days beginning 1 hr after infection measured on day 6 post infection relative to control; type: functional; method in brief: as §2
[24] = test system: Plasmodium berghei; assay: Antimalarial activity against Plasmodium berghei infected in Swiss Webster mouse assessed as mouse survival rate at 200 mg/kg administered once daily via oral gavage for 4 consecutive days beginning 1 hr after infection measured on day 7 post infection relative to control; type: functional; method in brief: as §1
[25] = test system: Plasmodium berghei; assay: Antimalarial activity against Plasmodium berghei infected in Swiss Webster mouse assessed as mouse survival rate at 1.2 mg/kg administered once daily via oral gavage for 4 consecutive days beginning 1 hr after infection measured on day 5 post infection relative to control; type: functional; method in brief: as §2
[26] = test system: Plasmodium berghei; assay: Antimalarial activity against Plasmodium berghei infected in Swiss Webster mouse assessed as mouse survival rate at 200 mg/kg administered once daily via oral gavage for 4 consecutive days beginning 1 hr after infection measured on day 14 post infection relative to control; type: functional; method in brief: as §1

For Cc1c(Oc2cnc(C(=O)N3CC(O)(C(F)(F)F)C3)cn2)ccc2c1B(O)OC2, the survival at 3.7 mg/kg [1] was 100%, the survival at 3.7 mg/kg [2] was 100% and the Stability [3] was “Stable”. For the same compound, the survival at 11 mg/kg [4] was 100%, the survival at 0.4 mg/kg [5] was 100% and the survival at 100 mg/kg [6] was 100%. For the same compound, the survival at 33 mg/kg [7] was 100%, the survival at 33 mg/kg [8] was 50% and the survival at 0.1 mg/kg [9] was 0%. For the same compound, the survival at 33 mg/kg [10] was 100%, the survival at 0.1 mg/kg [11] was 100% and the survival at 33 mg/kg [12] was 100%. It also gave a survival at 33 mg/kg [13] of 50%, a survival at 100 mg/kg [14] of 100% and a survival at 11 mg/kg [15] of 100%. It also gave a survival at 33 mg/kg [16] of 0%, a survival at 100 mg/kg [17] of 100% and a survival at 100 mg/kg [18] of 100%. For the same compound, the survival at 100 mg/kg [19] was 100%.
Compound Cc1c(Oc2cnc(C(=O)NCCO)cn2)ccc2c1B(O)OC2 has a survival at 3.7 mg/kg [1] of 100%, a survival at 3.7 mg/kg [2] of 100% and a survival at 1.2 mg/kg [20] of 0%. It also gave a survival at 11 mg/kg [4] of 100%, a survival at 200 mg/kg [21] of 80% and a survival at 1.2 mg/kg [22] of 100%. The survival at 100 mg/kg [6] was 0%, the survival at 1.2 mg/kg [23] was 100% and the survival at 33 mg/kg [10] was 100%. The survival at 200 mg/kg [24] was 100%, the survival at 33 mg/kg [12] was 0% and the survival at 1.2 mg/kg [25] was 100%. It also gave a survival at 11 mg/kg [15] of 100%, a survival at 100 mg/kg [18] of 100% and a survival at 100 mg/kg [19] of 80%.
CCC1(O)CN(C(=O)c2cnc(Oc3ccc4c(c3C)B(O)OC4)cn2)C1 gave a survival at 3.7 mg/kg [1] of 100%, a survival at 3.7 mg/kg [2] of 100% and a survival at 1.2 mg/kg [20] of 0%. For the same compound, the Stability [3] was “Stable”, the survival at 11 mg/kg [4] was 100% and the survival at 200 mg/kg [21] was 100%. The survival at 0.4 mg/kg [5] was 100%, the survival at 1.2 mg/kg [22] was 100% and the survival at 200 mg/kg [26] was 100%. The survival at 100 mg/kg [6] was 100%, the survival at 1.2 mg/kg [23] was 100% and the survival at 33 mg/kg [7] was 80%. The survival at 33 mg/kg [8] was 20%, the survival at 0.1 mg/kg [9] was 0% and the survival at 33 mg/kg [10] was 100%. For the same compound, the survival at 0.1 mg/kg [11] was 100%, the survival at 200 mg/kg [24] was 100% and the survival at 33 mg/kg [12] was 100%. For the same compound, the survival at 1.2 mg/kg [25] was 100%, the survival at 33 mg/kg [13] was 20% and the survival at 100 mg/kg [14] was 100%. The survival at 11 mg/kg [15] was 100%, the survival at 33 mg/kg [16] was 0% and the survival at 100 mg/kg [17] was 0%. For the same compound, the survival at 100 mg/kg [18] was 100% and the survival at 100 mg/kg [19] was 100%.
Cc1c(Oc2cnc(C(=O)N3CC(O)(C4CC4)C3)cn2)ccc2c1B(O)OC2 showed a survival at 3.7 mg/kg [1] of 100%, a survival at 3.7 mg/kg [2] of 100% and a survival at 1.2 mg/kg [20] of 0%. The Stability [3] was “Stable”, the survival at 11 mg/kg [4] was 100% and the survival at 0.4 mg/kg [5] was 100%. The survival at 1.2 mg/kg [22] was 100%, the survival at 100 mg/kg [6] was 100% and the survival at 1.2 mg/kg [23] was 100%. It also gave a survival at 33 mg/kg [7] of 100%, a survival at 33 mg/kg [8] of 40% and a survival at 0.1 mg/kg [9] of 0%. For the same compound, the survival at 33 mg/kg [10] was 100%, the survival at 0.1 mg/kg [11] was 100% and the survival at 33 mg/kg [12] was 100%. It also gave a survival at 1.2 mg/kg [25] of 100%, a survival at 33 mg/kg [13] of 40% and a survival at 100 mg/kg [14] of 100%. For the same compound, the survival at 11 mg/kg [15] was 100%, the survival at 33 mg/kg [16] was 0% and the survival at 100 mg/kg [17] was 0%. For the same compound, the survival at 100 mg/kg [18] was 100% and the survival at 100 mg/kg [19] was 100%.
